Here are results for 5 compounds from ChEMBL document CHEMBL1155834, “Antimicrobial diterpenes from Trigonostemon chinensis” (2008).

In brackets after ≈: the same amount, converted by molar mass.

One assay deals with Helicobacter pylori. The assay is described as follows: Antibacterial activity against Helicobacter pylori SS1 after 96 hrs. The assay is classed as functional. The conditions noted are these: SS1, 96 h. A digest of the protocol: (§1)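 Agar plates inoculated with H. pylori cells suspended in saline at 10^8 cfu/mL, incubated 37 °C for 96 h microaerobically (5% O2, 10% CO2, 85% N2) alongside blank and positive controls. Triplicate tests.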
`C=CC1=C(C)C(=O)C=C2[C@]13O[C@H]3C[C@H](C(=C)C)[C@@]2(C)CCC(=O)OC` [TRIGONOCHINENE D] displayed an MIC of 25 µg/mL (≈ 73 µM).
`C=Cc1c(C)c(O)cc2c1CC[C@H](C(=C)C)[C@@]2(C)CCC(=O)OC` had an MIC of 25 µg/mL (≈ 76.1 µM).
On the same count and under the same terms, to `C=CC1=C(C)C(=O)C=C2[C@@]1(O)CC[C@H](C(=C)C)[C@@]2(C)CCC(=O)OC` [TRIGONOCHINENE A] belongs 25 µg/mL (≈ 72.6 µM); to `COc1cc2c(cc(OC)c3cc(C)c(O)cc32)c(C)c1O` [TRIGONOCHINENE E], 25 µg/mL (≈ 83.8 µM); to `C=Cc1c(C)c(O)cc2c1CC[C@H](C(=C)C)[C@@]2(C)CCC(=O)O`, 25 µg/mL (≈ 79.5 µM).

Another assay concerns Candida albicans. The assay is described as follows: Antifungal activity against Candida albicans after 48 hrs.
Settings: not given
The assay is classed as functional. The method in brief: (§2)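 Fungi grown in Sabouraud dextrose broth with compound at 37 °C for 48 h. MIC is the lowest concentration completely inhibiting visible growth.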
As for `C=CC1=C(C)C(=O)C=C2[C@]13O[C@H]3C[C@H](C(=C)C)[C@@]2(C)CCC(=O)OC` [TRIGONOCHINENE D], the MIC was above 50 µg/mL.
For the compound `C=Cc1c(C)c(O)cc2c1CC[C@H](C(=C)C)[C@@]2(C)CCC(=O)OC`, the MIC is above 50 µg/mL.
In the case of `C=CC1=C(C)C(=O)C=C2[C@@]1(O)CC[C@H](C(=C)C)[C@@]2(C)CCC(=O)OC` [TRIGONOCHINENE A], the MIC was above 50 µg/mL.
Compound `COc1cc2c(cc(OC)c3cc(C)c(O)cc32)c(C)c1O` [TRIGONOCHINENE E] showed an MIC of 12.5 µg/mL (≈ 41.9 µM).
Take `C=Cc1c(C)c(O)cc2c1CC[C@H](C(=C)C)[C@@]2(C)CCC(=O)O`: the MIC is above 50 µg/mL.

In another assay the test system is Helicobacter pylori. The assay is described as follows: Antibacterial activity against metronidazole-resistant Helicobacter pylori ATCC 43504 after 96 hrs. The assay is classed as functional. The conditions noted are these: ATCC 43504, 96 h. The method in brief:
as §1
With `C=CC1=C(C)C(=O)C=C2[C@]13O[C@H]3C[C@H](C(=C)C)[C@@]2(C)CCC(=O)OC` [TRIGONOCHINENE D], the MIC was found to be 50 µg/mL (≈ 146 µM).
Compound `C=Cc1c(C)c(O)cc2c1CC[C@H](C(=C)C)[C@@]2(C)CCC(=O)OC` returned an MIC of 50 µg/mL (≈ 152 µM).
Same read-out and setting: to `C=CC1=C(C)C(=O)C=C2[C@@]1(O)CC[C@H](C(=C)C)[C@@]2(C)CCC(=O)OC` [TRIGONOCHINENE A] belongs 50 µg/mL (≈ 145 µM); to `COc1cc2c(cc(OC)c3cc(C)c(O)cc32)c(C)c1O` [TRIGONOCHINENE E], above 50 µg/mL.
Consider `C=Cc1c(C)c(O)cc2c1CC[C@H](C(=C)C)[C@@]2(C)CCC(=O)O`, for which the MIC is above 50 µg/mL.

The test system of a further assay is Shigella flexneri. The assay is described as follows: Antibacterial activity against Shigella flexneri after 18 hrs. The assay is classed as functional.
Settings: not given
A digest of the protocol:
(§3)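 Broth dilution in Mueller Hinton broth, compounds dissolved in DMSO. Cells incubated aerobically with compound at 37 °C for 18 h, with DMSO-only blank cultures. MIC is the lowest concentration giving complete inhibition of visible growth.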
`C=CC1=C(C)C(=O)C=C2[C@]13O[C@H]3C[C@H](C(=C)C)[C@@]2(C)CCC(=O)OC` [TRIGONOCHINENE D] had an MIC above 50 µg/mL.
The same measure, in the same setting: the figure for `C=Cc1c(C)c(O)cc2c1CC[C@H](C(=C)C)[C@@]2(C)CCC(=O)OC` is above 50 µg/mL; for `C=CC1=C(C)C(=O)C=C2[C@@]1(O)CC[C@H](C(=C)C)[C@@]2(C)CCC(=O)OC` [TRIGONOCHINENE A] it is above 50 µg/mL; for `COc1cc2c(cc(OC)c3cc(C)c(O)cc32)c(C)c1O` [TRIGONOCHINENE E] it is above 50 µg/mL.
On the same count and under the same terms, the figure for `C=Cc1c(C)c(O)cc2c1CC[C@H](C(=C)C)[C@@]2(C)CCC(=O)O` is above 50 µg/mL.

In another assay the test system is Nannizzia gypsea. The assay is described as follows: Antifungal activity against Microsporum gypseum after 48 hrs. The assay is classed as functional.
Settings: not given
A digest of the protocol: as §2
`C=CC1=C(C)C(=O)C=C2[C@]13O[C@H]3C[C@H](C(=C)C)[C@@]2(C)CCC(=O)OC` [TRIGONOCHINENE D] registered an MIC above 50 µg/mL.
The compound `C=Cc1c(C)c(O)cc2c1CC[C@H](C(=C)C)[C@@]2(C)CCC(=O)OC` gave an MIC of 50 µg/mL (≈ 152 µM).
Regarding `C=CC1=C(C)C(=O)C=C2[C@@]1(O)CC[C@H](C(=C)C)[C@@]2(C)CCC(=O)OC` [TRIGONOCHINENE A], the MIC is above 50 µg/mL.
As to `COc1cc2c(cc(OC)c3cc(C)c(O)cc32)c(C)c1O` [TRIGONOCHINENE E], the lowest concentration to inhibit growth (MIC) was 6.25 µg/mL (≈ 20.9 µM).
For `C=Cc1c(C)c(O)cc2c1CC[C@H](C(=C)C)[C@@]2(C)CCC(=O)O`, the MIC is above 50 µg/mL.

In another assay the test system is Pseudomonas aeruginosa. The assay is described as follows: Antibacterial activity against Pseudomonas aeruginosa after 18 hrs. The assay is classed as functional.
Settings: not given
The method in brief:
as §3
Compound `C=CC1=C(C)C(=O)C=C2[C@]13O[C@H]3C[C@H](C(=C)C)[C@@]2(C)CCC(=O)OC` [TRIGONOCHINENE D] returned an MIC above 50 µg/mL.
The same measure, in the same setting: the figure for `C=Cc1c(C)c(O)cc2c1CC[C@H](C(=C)C)[C@@]2(C)CCC(=O)OC` is above 50 µg/mL; for `C=CC1=C(C)C(=O)C=C2[C@@]1(O)CC[C@H](C(=C)C)[C@@]2(C)CCC(=O)OC` [TRIGONOCHINENE A] it is above 50 µg/mL.
Same read-out and setting: the figure for `COc1cc2c(cc(OC)c3cc(C)c(O)cc32)c(C)c1O` [TRIGONOCHINENE E] is above 50 µg/mL.
On the same count and under the same terms, to `C=Cc1c(C)c(O)cc2c1CC[C@H](C(=C)C)[C@@]2(C)CCC(=O)O` belongs above 50 µg/mL.

For a further assay, the system named is Escherichia coli. The assay is described as follows: Antibacterial activity against Escherichia coli after 18 hrs. The assay is classed as functional.
Settings: not given
A digest of the protocol:
as §3
`C=CC1=C(C)C(=O)C=C2[C@]13O[C@H]3C[C@H](C(=C)C)[C@@]2(C)CCC(=O)OC` [TRIGONOCHINENE D] showed an MIC above 50 µg/mL.
Compound `C=Cc1c(C)c(O)cc2c1CC[C@H](C(=C)C)[C@@]2(C)CCC(=O)OC` gave an MIC above 50 µg/mL.
Compound `C=CC1=C(C)C(=O)C=C2[C@@]1(O)CC[C@H](C(=C)C)[C@@]2(C)CCC(=O)OC` [TRIGONOCHINENE A] had an MIC above 50 µg/mL.
Same read-out and setting: the figure for `COc1cc2c(cc(OC)c3cc(C)c(O)cc32)c(C)c1O` [TRIGONOCHINENE E] is above 50 µg/mL; for `C=Cc1c(C)c(O)cc2c1CC[C@H](C(=C)C)[C@@]2(C)CCC(=O)O` it is above 50 µg/mL.

The subject of another assay is Staphylococcus epidermidis. The assay is described as follows: Antibacterial activity against Staphylococcus epidermidis ATCC 12228 after 18 hrs. The assay is classed as functional. The conditions noted are these: ATCC 12228, 18 h. The method in brief:
as §3
`C=CC1=C(C)C(=O)C=C2[C@]13O[C@H]3C[C@H](C(=C)C)[C@@]2(C)CCC(=O)OC` [TRIGONOCHINENE D] showed an MIC above 50 µg/mL.
In turn, `C=Cc1c(C)c(O)cc2c1CC[C@H](C(=C)C)[C@@]2(C)CCC(=O)OC` had an MIC of 6.25 µg/mL (≈ 19 µM).
The same measure, in the same setting: to `C=CC1=C(C)C(=O)C=C2[C@@]1(O)CC[C@H](C(=C)C)[C@@]2(C)CCC(=O)OC` [TRIGONOCHINENE A] belongs above 50 µg/mL; to `COc1cc2c(cc(OC)c3cc(C)c(O)cc32)c(C)c1O` [TRIGONOCHINENE E], 6.25 µg/mL (≈ 20.9 µM).
On the same count and under the same terms, the figure for `C=Cc1c(C)c(O)cc2c1CC[C@H](C(=C)C)[C@@]2(C)CCC(=O)O` is above 50 µg/mL.

The test system of another assay is Micrococcus luteus. The assay is described as follows: Antibacterial activity against Micrococcus luteus ATCC 9341 after 18 hrs. The assay is classed as functional. The conditions noted are these: ATCC 9341, 18 h. The method in brief: as §3
As for `C=CC1=C(C)C(=O)C=C2[C@]13O[C@H]3C[C@H](C(=C)C)[C@@]2(C)CCC(=O)OC` [TRIGONOCHINENE D], the MIC was above 50 µg/mL.
Same read-out and setting: the figure for `C=Cc1c(C)c(O)cc2c1CC[C@H](C(=C)C)[C@@]2(C)CCC(=O)OC` is 6.25 µg/mL (≈ 19 µM); for `C=CC1=C(C)C(=O)C=C2[C@@]1(O)CC[C@H](C(=C)C)[C@@]2(C)CCC(=O)OC` [TRIGONOCHINENE A] it is above 50 µg/mL.
On the same count and under the same terms, to `COc1cc2c(cc(OC)c3cc(C)c(O)cc32)c(C)c1O` [TRIGONOCHINENE E] belongs 12.5 µg/mL (≈ 41.9 µM); to `C=Cc1c(C)c(O)cc2c1CC[C@H](C(=C)C)[C@@]2(C)CCC(=O)O`, above 50 µg/mL.

Another assay concerns Staphylococcus aureus. The assay is described as follows: Antibacterial activity against Staphylococcus aureus ATCC 25923 after 18 hrs. The conditions noted are these: ATCC 25923, 18 h. The assay is classed as functional. A digest of the protocol:
as §3
As to `C=CC1=C(C)C(=O)C=C2[C@]13O[C@H]3C[C@H](C(=C)C)[C@@]2(C)CCC(=O)OC` [TRIGONOCHINENE D], the MIC was above 50 µg/mL.
The same measure, in the same setting: the figure for `C=Cc1c(C)c(O)cc2c1CC[C@H](C(=C)C)[C@@]2(C)CCC(=O)OC` is 12.5 µg/mL (≈ 38.1 µM); for `C=CC1=C(C)C(=O)C=C2[C@@]1(O)CC[C@H](C(=C)C)[C@@]2(C)CCC(=O)OC` [TRIGONOCHINENE A] it is above 50 µg/mL; for `COc1cc2c(cc(OC)c3cc(C)c(O)cc32)c(C)c1O` [TRIGONOCHINENE E] it is 6.25 µg/mL (≈ 20.9 µM).
On to `C=Cc1c(C)c(O)cc2c1CC[C@H](C(=C)C)[C@@]2(C)CCC(=O)O`, for which the MIC is above 50 µg/mL.

A further assay concerns Bacillus subtilis. The assay is described as follows: Antibacterial activity against Bacillus subtilis CMCC 63501 after 18 hrs. The assay is classed as functional.
Settings: not given
A digest of the protocol: as §3
`C=CC1=C(C)C(=O)C=C2[C@]13O[C@H]3C[C@H](C(=C)C)[C@@]2(C)CCC(=O)OC` [TRIGONOCHINENE D]: the MIC is above 50 µg/mL.
In the case of `C=Cc1c(C)c(O)cc2c1CC[C@H](C(=C)C)[C@@]2(C)CCC(=O)OC`, it took 3.12 µg/mL (≈ 9.5 µM) to inhibit growth (MIC).
On the same count and under the same terms, the figure for `C=CC1=C(C)C(=O)C=C2[C@@]1(O)CC[C@H](C(=C)C)[C@@]2(C)CCC(=O)OC` [TRIGONOCHINENE A] is above 50 µg/mL.
`COc1cc2c(cc(OC)c3cc(C)c(O)cc32)c(C)c1O` [TRIGONOCHINENE E] showed an MIC above 50 µg/mL.
Still for that read-out and setting: to `C=Cc1c(C)c(O)cc2c1CC[C@H](C(=C)C)[C@@]2(C)CCC(=O)O` belongs above 50 µg/mL.
